Data on eight compounds can be found in ChEMBL document CHEMBL3351239, “Polyketide glycosides from Bionectria ochroleuca inhibit Candida albicans biofilm formation” (J Nat Prod, 2014).

Experiment [1] concerns Candida albicans. Nature of the experiment: Inhibition of biofilm formation of Candida albicans SC5314 incubated for 48 hrs by XTT assay. It is filed as functional, organism-based. As to conditions: SC5314, 48 h. The essentials:
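SC5314 pregrown in BHI overnight at 37 °C, washed, and seeded at 2.5 × 10^3 cells/mL in RPMI-1640/MOPS pH 7.0 with diluted compounds (DMSO ≤1% v/v final) for 48 h at 37 °C. Nonadherent cells were removed by two PBS washes and fresh medium added. Biofilm was quantified by XTT at A492. IC50 = concentration at 50% of maximal biofilm formation. Triplicate wells, three separate occasions.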
In general terms: Tetrazolium dyes change colour on reduction, which living cells bring about.

For experiment [2], the system named is Candida albicans. The experiment in a line: Growth inhibition of Candida albicans SC5314 assessed as reduction in reduction in metabolic activity incubated for 48 hrs by XTT assay. The conditions noted are these: SC5314, 48 h. Format: organism-based. The procedure, abridged: (§1)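 SC5314 grown overnight at 37 °C in BHI, washed in PBS and resuspended in RPMI-1640 with 0.17 M MOPS at pH 7.0. Cells at 2.5 × 10^3 cells/mL were exposed to serial dilutions from 20 mM DMSO stocks (final DMSO ≤1% v/v) for 48 h at 37 °C. Viability was read by XTT (0.1 mg/mL, 1 h, A492). MIC = lowest concentration giving ≥80% drop in metabolic activity, per CLSI M27-A3.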

Experiment [3] relates to Candida albicans. The experiment in a line: Potentiation of amphotericin B-induced antimicrobial effect against Candida albicans SC5314 assessed as ratio of MIC for compound plus amphotericin B to MIC for amphotericin B alone incubated for 48 hrs by XTT assay. It is filed as functional. The essentials: (§2)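 Checkerboard assay: C. albicans seeded in 96-well format with test compound alone or combined with amphotericin B, in RPMI-1640 plus MOPS, for 48 h at 37 °C. Viability was read by XTT, with MIC = lowest concentration giving ≥80% metabolic reduction. FIC = MIC in combination / MIC alone for each agent; FICI = FICA + FICB.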

Experiment [4] relates to Candida albicans. The experiment in a line: Antimicrobial activity against Candida albicans SC5314 in presence of amphotericin B incubated for 48 hrs by XTT assay. Format: functional. As to conditions: SC5314, 48 h. The essentials: as §2
For experiment [5], the system named is Candida albicans. Nature of the experiment: Potentiation of amphotericin B-induced antimicrobial effect against Candida albicans SC5314 assessed as ratio of MIC for compound plus amphotericin B to MIC for compound alone incubated for 48 hrs by XTT assay. It is filed as functional. The essentials: as §2
The subject of experiment [6] is Candida albicans. The experiment in a line: Antimicrobial activity against Candida albicans SC5314 incubated for 48 hrs by XTT assay. Format: functional. The conditions noted are these: SC5314, 48 h. The essentials: as §1
Experiment [7] concerns Candida albicans. The experiment in a line: Potentiation of amphotericin B-induced antimicrobial effect against Candida albicans SC5314 incubated for 48 hrs by XTT assay. It is filed as functional. The procedure, abridged: as §2

Each structure is given as a SMILES string. In brackets after ≈: the same amount, converted by molar mass.

Regarding `CCC(C)CC(C)CC(C)C(O[C@@H]1O[C@H](CO)[C@@H](O)[C@H](O)[C@@H]1O)C(C)/C=C(\C)C(O)C(C)/C=C(\C)C(O)C(C)C(=O)O` (stereo partly specified), the values for the IC50 in the experiment on Candida albicans [1] and in the experiment on Candida albicans [2] were 5 µM and above 100 µM, respectively. The results for the Ratio with Candida albicans [3] and in the experiment with Candida albicans [5] were 0.25 and below 0.05, respectively. Besides, the MIC80 is 5 µM in the experiment on Candida albicans [4] and above 100 µM with Candida albicans [6]. Further, the “fractional inhibitory concentration index (FICI)” value in the experiment on Candida albicans [7] is on record as below 0.3.

With `CC[C@H](C)C[C@H](C)C[C@H](C)[C@@H](O[C@@H]1O[C@H](COC(C)=O)[C@@H](O)[C@H](O)[C@@H]1O)[C@@H](C)/C=C(\C)[C@@H](O)[C@@H](C)/C=C(\C)[C@@H](O)[C@@H](C)/C=C(\C)[C@@H](O)[C@@H](C)C(=O)OC[C@@H](O)[C@@H](O)[C@H](O)[C@H](O)CO`, the IC50 in the experiment on Candida albicans [1] was determined as 1.5 µM; in the experiment with Candida albicans [2] it was 24.1 µM. Moreover, the Ratio came out at 0.25 in the experiment on Candida albicans [3] and 0.03 in the experiment with Candida albicans [5]. In addition, the MIC80 in the experiment with Candida albicans [4] was found to be 1.25 µM; against Candida albicans [6], 50 µM (≈ 45.4 µg/mL). Moreover, in the experiment with Candida albicans [7], the “fractional inhibitory concentration index (FICI)” value is recorded as 0.28.

For the compound `CC[C@H](C)C[C@H](C)C[C@H](C)[C@@H](O[C@@H]1O[C@H](CO)[C@@H](O)[C@H](O)[C@@H]1O)[C@@H](C)/C=C(\C)[C@@H](O)[C@@H](C)/C=C(\C)[C@@H](O)[C@@H](C)/C=C(\C)C(=O)OC[C@@H](O)[C@@H](O)[C@H](O)[C@H](O)CO`, the IC50 in the experiment on Candida albicans [1] was 1.1 µM; in the experiment on Candida albicans [2] it was above 100 µM. The Ratio in the experiment on Candida albicans [3] is given as 0.25; in the experiment on Candida albicans [5], below 0.05. Further, the values for the MIC80 with Candida albicans [4] and in the experiment on Candida albicans [6] were 5 µM and above 100 µM, respectively. Further, the “fractional inhibitory concentration index (FICI)” value with Candida albicans [7] was below 0.3.

Regarding `CC[C@H](C)C[C@H](C)C[C@H](C)[C@@H](O[C@@H]1O[C@H](COC(C)=O)[C@@H](O)[C@H](O)[C@@H]1O)[C@@H](C)/C=C(\C)[C@@H](O)[C@@H](C)/C=C(\C)[C@@H](O)[C@@H](C)/C=C(\C)C(=O)OC[C@@H](O)[C@@H](O)[C@H](O)CO`, the IC50 with Candida albicans [1] came to 1.2 µM; in the experiment with Candida albicans [2] it was 41 µM. Further, the Ratio with Candida albicans [3] is listed as 0.25; in the experiment on Candida albicans [5] it was 0.03. The figures for the MIC80 in the experiment on Candida albicans [4] and in the experiment on Candida albicans [6] were 1.25 µM and 50 µM (≈ 41 µg/mL), respectively. Also, the “fractional inhibitory concentration index (FICI)” value in the experiment with Candida albicans [7] amounted to 0.28.

Take `CCCCCC#CCC#CCC#CCC#CCCCC(=O)O`: the IC50 with Candida albicans [1] was 3.4 µM; in the experiment on Candida albicans [2], above 100 µM.

Regarding `CC[C@H](C)C[C@H](C)C[C@H](C)[C@@H](O[C@@H]1O[C@H](CO)[C@@H](O)[C@H](O)[C@@H]1O)[C@@H](C)/C=C(\C)[C@@H](O)[C@@H](C)/C=C(\C)[C@@H](O)[C@@H](C)/C=C(\C)C(=O)OC[C@@H](O)[C@@H](O)[C@H](O)CO`, the IC50 is 1.5 µM with Candida albicans [1] and above 100 µM in the experiment on Candida albicans [2]. Moreover, the Ratio with Candida albicans [3] is on record as 0.25; in the experiment on Candida albicans [5] it was below 0.01. Moreover, the MIC80 with Candida albicans [4] was 1.25 µM; against Candida albicans [6] it was above 100 µM. Further, the “fractional inhibitory concentration index (FICI)” value with Candida albicans [7] is below 0.26.

As to `CC[C@H](C)C[C@H](C)C[C@H](C)[C@@H](O[C@@H]1O[C@H](CO)[C@@H](O)[C@H](O)[C@@H]1O)[C@@H](C)/C=C(\C)[C@@H](O)[C@@H](C)/C=C(\C)[C@@H](O)[C@@H](C)/C=C(\C)[C@@H](O)[C@@H](C)C(=O)O`, the IC50 in the experiment on Candida albicans [1] was 2.4 µM; in the experiment on Candida albicans [2], above 100 µM. Also, the Ratio in the experiment on Candida albicans [3] is 0.25; with Candida albicans [5] it was below 0.05. In addition, the MIC80 was 5 µM in the experiment on Candida albicans [4] and above 100 µM with Candida albicans [6]. Further, the “fractional inhibitory concentration index (FICI)” value in the experiment on Candida albicans [7] is recorded as below 0.3.

As to `CC[C@H](C)C[C@H](C)C[C@H](C)[C@@H](O[C@@H]1O[C@H](COC(C)=O)[C@@H](O)[C@H](O)[C@@H]1O)[C@@H](C)/C=C(\C)[C@@H](O)[C@@H](C)/C=C(\C)[C@@H](O)[C@@H](C)/C=C(\C)C(=O)OC[C@@H](O)[C@@H](O)[C@H](O)[C@H](O)CO`, the IC50 stood at 1.5 µM in the experiment on Candida albicans [1] and 36.3 µM in the experiment on Candida albicans [2]. Besides, the Ratio in the experiment with Candida albicans [3] was 0.25; in the experiment with Candida albicans [5], 0.03. Besides, the MIC80 in the experiment on Candida albicans [4] came to 1.25 µM; with Candida albicans [6] it was 50 µM (≈ 42.5 µg/mL). Also, the “fractional inhibitory concentration index (FICI)” value in the experiment on Candida albicans [7] stood at 0.28.

The term IC50 denotes the midpoint of a concentration-inhibition curve. By MIC80 is commonly meant the lowest concentration that inhibits either 80% of growth or 80% of the strains tested, depending on the study.
